Assay results: ChEMBL document CHEMBL1811821, “Cystic fibrosis: a new target for 4-Imidazo[2,1-b]thiazole-1,4-dihydropyridines” (J Med Chem, 2011)
pEC50, pIC50, pKd: −log10 of the molar value. The source made the active and inactive calls. No cut-off for these calls is given here.

Tests used:
[1] = Bronchodilatory activity in guinea pig trachea assessed as inhibition of carbachol-induced contraction at 10^-5 M; type: functional; conditions: Cavia porcellus
[2] = system: Cystic fibrosis transmembrane conductance regulator (Homo sapiens), P13569 [F508del]; assay: Activity at CFTR F508 deletion mutant expressed in forskolin-stimulated FRT cells assessed as maximal increase in iodine influx measured as YFP quenching rate at 0.2 uM after 24 hrs by fluorescence assay; type: cell-based
Outline: (§1)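 ΔF508-CFTR and halide-sensitive YFP coexpressed in FRT cells, held at 27 °C for 24 h for rescue, then stimulated 30–40 min with 20 μM forskolin with or without compound at 0.2, 2 and 20 μM. Fluorescence read before and after I– addition (100 mM final). Normalized decay fitted exponentially for maximal quenching rate; dose–response fitted with Hill equation for potency and maximal effect. Three independent determinations.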

[3] = Binding affinity to CFTR F508 deletion mutant expressed in forskolin-stimulated FRT cells assessed as increase in iodine influx measured as YFP quenching rate after 24 hrs by fluorescence assay; type: cell-based; outline: as §1
[4] = Negative ionotropic activity in potassium depolarized guinea pig longitudinal smooth muscle assessed as inhibition of calcium-induced contraction; type: functional, Cavia porcellus
[5] = system: Cystic fibrosis transmembrane conductance regulator (Homo sapiens), P13569 [F508del]; assay: Activity at CFTR F508 deletion mutant expressed in forskolin-stimulated FRT cells assessed as maximal increase in iodine influx measured as YFP quenching rate after 24 hrs by fluorescence assay; type: cell-based; outline: as §1
[6] = Negative chronotropic activity against potassium-induced contraction in guinea pig right atrium assessed as decrease atrial rate; type: functional, tissue-based; conditions: Cavia porcellus, Cardiac atrium
Outline: (§2)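 Spontaneously beating isolated guinea pig right atrium, pretreatment rate 165–190 beats/min. Drugs added cumulatively. Decrease in atrial rate expressed as percent change from control, n = 7–8. […] Control versus treated tested at each concentration by Student's t-test, P < 0.05. Mean ± SEM.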

[7] = species on record: Cavia porcellus; assay: Negative ionotropic activity in potassium depolarized guinea pig longitudinal smooth muscle assessed as inhibition of calcium-induced contraction at 10^-6 M; type: functional
[8] = system: Aorta; assay: Vasorelaxant activity in potassium depolarized guinea pig aortic strip assessed as inhibition of calcium-induced contraction at 10^-4 M; type: functional; conditions: Cavia porcellus
Outline: (§3)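 Guinea pig aortic strips depolarized with 80 mM K+, with cumulative drug addition. Relaxation given as mean ± SEM. […] Student's t-test against control, P < 0.05.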

[9] = Negative chronotropic activity against potassium-induced contraction in guinea pig right atrium assessed as decrease atrial rate at 10^-5 M relative to control; type: functional; conditions: Cavia porcellus, Cardiac atrium; outline: as §2
[10] = Negative ionotropic activity against potassium-induced contraction in guinea pig left atrium assessed as […] at 10^-6 M relative to control; type: functional; conditions: Cavia porcellus, Cardiac atrium
Outline: (§4)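 Isolated guinea pig left atrium paced at 1 Hz. Drugs added cumulatively. Negative inotropic effect expressed as percent change from control, n = 5–6. […] Student's t-test against control at each concentration, P < 0.05. Mean ± SEM.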

[11] = Negative ionotropic activity against potassium-induced contraction in guinea pig left atrium assessed as decrease in developed tension; conditions: Cavia porcellus, Cardiac atrium
[12] = species on record: Cavia porcellus; assay: Negative ionotropic activity in potassium depolarized guinea pig longitudinal smooth muscle assessed as inhibition of calcium-induced contraction at 5 X 10^-5 M; type: functional
[13] = Ratio EC50 for negative chronotropic activity against potassium-induced contraction in guinea pig right atrium to EC50 for negative […] activity against potassium-induced contraction in guinea pig left atrium; type: functional, Cavia porcellus, Cardiac atrium
[14] = system: Cystic fibrosis transmembrane conductance regulator (Homo sapiens), P13569 [F508del]; assay: Activity at CFTR F508 deletion mutant expressed in forskolin-stimulated FRT cells assessed as maximal increase in iodine influx measured as YFP quenching rate up to 20 uM after 24 hrs by fluorescence assay; type: cell-based; outline: as §1
[15] = Negative ionotropic activity against potassium-induced contraction in guinea pig left atrium assessed as […] at 10^-4 M relative to control; type: functional; conditions: Cavia porcellus, Cardiac atrium; outline: as §4
[16] = Negative chronotropic activity against potassium-induced contraction in guinea pig right atrium assessed as decrease atrial rate at 10^-4 M relative to control; type: functional; conditions: Cavia porcellus, Cardiac atrium; outline: as §2
[17] = system: Aorta; assay: Vasorelaxant activity in potassium depolarized guinea pig aortic strip assessed as inhibition of calcium-induced contraction at 10^-6 M; type: functional; conditions: Cavia porcellus; outline: as §3
[18] = species on record: Cavia porcellus; assay: Negative ionotropic activity in potassium depolarized guinea pig longitudinal smooth muscle assessed as inhibition of calcium-induced contraction at 5 X 10^-8 M; type: functional
[19] = system: Aorta; assay: Vasorelaxant activity in potassium depolarized guinea pig aortic strip assessed as inhibition of calcium-induced contraction at 10^-5 M; type: functional; conditions: Cavia porcellus; outline: as §3
[20] = species on record: Cavia porcellus; assay: Negative ionotropic activity in potassium depolarized guinea pig longitudinal smooth muscle assessed as inhibition of calcium-induced contraction at 10^-5 M; type: functional
[21] = Negative chronotropic activity against potassium-induced contraction in guinea pig right atrium assessed as decrease atrial rate at 5 X 10^-6 M relative to control; type: functional; conditions: Cavia porcellus, Cardiac atrium; outline: as §2
[22] = Bronchodilatory activity in guinea pig trachea assessed as inhibition of carbachol-induced contraction; type: functional, tissue-based, Cavia porcellus
[23] = Negative ionotropic activity against potassium-induced contraction in guinea pig left atrium assessed as […] at 10^-7 M relative to control; type: functional; conditions: Cavia porcellus, Cardiac atrium; outline: as §4
[24] = Bronchodilatory activity in guinea pig trachea assessed as inhibition of carbachol-induced contraction at 10^-4 M; type: functional; conditions: Cavia porcellus
[25] = species on record: Cavia porcellus; assay: Negative ionotropic activity in potassium depolarized guinea pig longitudinal smooth muscle assessed as inhibition of calcium-induced contraction at 5 X 10^-7 M; type: functional
[26] = Ratio EC50 for nifedipine to compound for negative […] activity against potassium-induced contraction in left atrium of guinea pig; type: functional, Cavia porcellus, Cardiac atrium

Chain of Cystic fibrosis transmembrane conductance regulator (Homo sapiens), P13569 [F508del] (P13569 as listed by the source): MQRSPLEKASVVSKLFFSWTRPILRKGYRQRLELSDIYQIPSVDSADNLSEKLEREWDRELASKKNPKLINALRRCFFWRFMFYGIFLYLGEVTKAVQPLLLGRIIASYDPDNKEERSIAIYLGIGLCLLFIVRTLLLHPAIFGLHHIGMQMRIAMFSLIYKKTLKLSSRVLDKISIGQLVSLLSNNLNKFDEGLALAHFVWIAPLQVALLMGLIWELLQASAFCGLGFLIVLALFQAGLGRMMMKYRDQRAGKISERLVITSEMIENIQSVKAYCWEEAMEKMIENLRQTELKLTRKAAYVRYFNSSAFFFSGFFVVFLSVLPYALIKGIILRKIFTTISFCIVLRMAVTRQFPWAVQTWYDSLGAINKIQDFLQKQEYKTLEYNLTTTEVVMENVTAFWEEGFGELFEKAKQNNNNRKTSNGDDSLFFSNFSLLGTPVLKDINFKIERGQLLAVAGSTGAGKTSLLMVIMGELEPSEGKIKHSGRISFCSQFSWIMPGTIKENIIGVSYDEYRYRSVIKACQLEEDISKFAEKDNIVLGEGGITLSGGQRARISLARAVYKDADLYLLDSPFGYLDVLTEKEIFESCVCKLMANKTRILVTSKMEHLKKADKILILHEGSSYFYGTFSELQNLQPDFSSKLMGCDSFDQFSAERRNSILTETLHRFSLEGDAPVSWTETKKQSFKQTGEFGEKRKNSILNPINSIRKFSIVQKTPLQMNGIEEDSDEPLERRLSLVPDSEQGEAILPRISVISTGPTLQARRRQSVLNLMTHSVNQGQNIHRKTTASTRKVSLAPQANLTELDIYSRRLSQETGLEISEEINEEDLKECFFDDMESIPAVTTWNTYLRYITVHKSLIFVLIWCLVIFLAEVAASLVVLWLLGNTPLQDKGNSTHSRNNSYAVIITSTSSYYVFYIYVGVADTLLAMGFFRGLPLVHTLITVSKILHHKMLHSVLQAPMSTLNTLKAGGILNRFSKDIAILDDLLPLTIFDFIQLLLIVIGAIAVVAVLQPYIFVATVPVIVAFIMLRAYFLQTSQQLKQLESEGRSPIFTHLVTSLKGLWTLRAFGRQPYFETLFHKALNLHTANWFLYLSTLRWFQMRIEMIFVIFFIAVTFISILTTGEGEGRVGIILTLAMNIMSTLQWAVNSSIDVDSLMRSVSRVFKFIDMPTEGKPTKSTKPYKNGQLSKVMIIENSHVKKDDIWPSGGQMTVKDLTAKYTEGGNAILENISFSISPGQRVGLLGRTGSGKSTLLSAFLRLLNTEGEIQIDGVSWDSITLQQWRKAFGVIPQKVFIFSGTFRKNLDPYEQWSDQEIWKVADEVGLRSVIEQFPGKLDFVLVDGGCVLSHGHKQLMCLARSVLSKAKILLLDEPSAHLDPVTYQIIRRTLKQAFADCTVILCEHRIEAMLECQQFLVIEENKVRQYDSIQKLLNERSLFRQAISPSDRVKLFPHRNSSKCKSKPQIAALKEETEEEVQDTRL

SMILES | Activity [2] | pIC50 [4] | Emax [5] [ms-1] | pEC50 [11] | Activity [14] | inhibition at 10 µM [1] [%] | pKd [3] | further results
COC(=O)C1=C(C)NC(C)=C(C(=O)OC)C1c1c(-c2cc(OC)c(OC)cc2[N+](=O)[O-])nc2sccn12 | inactive | 4.94 |  |  | inactive |  |  | inhibition [12]: 86%; Ratio EC50 [13]: 9
C=CCOC(=O)C1=C(C)NC(C)=C(C(=O)OCC=C)C1c1c(-c2ccc(OC(F)(F)F)cc2)nc2sccn12 | inactive | 8.28 | 60 | 6.14 |  | 38 | 5.32 | inhibition at 100 µM [15]: 88%; pEC50 [6]: 5.71; inhibition at 100 µM [16]: 77%; inhibition at 1 µM [17]: 31%; inhibition [18]: 90%
C=CCOC(=O)C1=C(C)NC(C)=C(C(=O)OCC=C)C1/C=C/c1ccccc1OC |  | 6.03 | 59 | 7.47 |  | 29 | 6.40 | inhibition at 10 µM [19]: 1%; inhibition [20]: 68%; inhibition at 10 µM [9]: 6%; inhibition at 1 µM [10]: 83%
CCOC(=O)C1=C(C)NC(C)=C(C(=O)OCC)C1c1cccc(Oc2ccccc2)c1 |  | 6.64 | 62 | 7.54 |  | 30 | 6.43 | inhibition at 5 µM [21]: 38%; inhibition at 10 µM [19]: 17%; inhibition [20]: 83%; inhibition at 1 µM [10]: 80%
COC(=O)C1=C(C)NC(C)=C(C(=O)OC)C1c1c(-c2ccccc2OC(F)(F)F)nc2sccn12 | inactive |  |  |  | inactive | 47 |  | 
COC(=O)C1=C(C)NC(C)=C(C(=O)OC)C1c1c(-c2cc(OC)c([N+](=O)[O-])cc2OC)nc2sc(Cl)cn12 | inactive | 7.13 |  |  | inactive |  |  | inhibition at 100 µM [24]: 35%; inhibition [25]: 92%
COC(=O)C1=C(C)NC(C)=C(C(=O)OC)C1c1c(-c2ccc(OC)c(OC)c2)nc2sccn12 | inactive | 6.35 |  |  | inactive |  |  | inhibition [7]: 90%
COC(=O)C1=C(C)NC(C)=C(C(=O)OC)C1c1c(-c2ccccc2OC)nc2sccn12 | inactive | 6.07 |  |  | inactive |  |  | 

Second part, led by results:

Activity [2] | pIC50 [4] | Emax [5] [ms-1] | pEC50 [11] | Activity [14] | SMILES | inhibition at 10 µM [1] [%] | pKd [3] | further results
inactive | 7.42 | 46 | 6.37 |  | CCOC(=O)C1=C(C)NC(C)=C(C(=O)OCC)C1c1c(-c2ccc(Cl)c(Cl)c2Cl)nc2sccn12 | 40 | 5.49 | pEC50 [6]: 6.21; inhibition [7]: 77%; inhibition at 100 µM [8]: 17%; inhibition at 10 µM [9]: 92%; inhibition at 1 µM [10]: 90%
inactive | 6.49 | 60 |  |  | COC(=O)C1=C(C)NC(C)=C(C(=O)OC)C1c1c(Cl)nc2sc(C)c(C)n12 |  | 4.96 | inhibition [7]: 78%
inactive | 7.24 | 60 | 7.51 |  | CCOC(=O)C1=C(C)NC(C)=C(C(=O)OCC)C1c1c(Cl)nc2sc(C)cn12 |  | 5.08 | inhibition at 5 µM [21]: 36%; pIC50 [22]: 5.63; inhibition at 0.1 µM [23]: 56%; inhibition at 100 µM [8]: 8%
inactive | 5.67 |  |  | inactive | CCc1cn2c(C3C(C(=O)OC)=C(C)NC(C)=C3C(=O)OC)c(-c3cc(OC)ccc3OC)nc2s1 |  |  | inhibition [20]: 92%
inactive |  |  |  | inactive | COC(=O)C1=C(C)NC(C)=C(C(=O)OC)C1c1c(Cl)nc2sc(C)cn12 |  |  | 
inactive | 6.26 | 60 |  |  | COC(=O)C1=C(C)NC(C)=C(C(=O)OC)C1c1c(C)nc2sc(Cl)cn12 |  | 4.37 | Ratio EC50 [26]: 2.6
